Test results published in ChEMBL document CHEMBL4513216, “Probing the Open Global Health Chemical Diversity Library for Multistage-Active Starting Points for Next-Generation Antimalarials” (ACS Infect Dis, 2020).

Assay: Toxicity liver stage against HepG2, at 10uM
Type: cell-based
Parameters: test concentration 10 uM, cell line HepG2-A16-CD81EGFP
Conditions: human, HepG2-A16-CD81EGFP cells; read-out: INHIBITION
How it was run: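 Uninfected HepG2-A16-CD81EGFP cells, 3 × 10^3 per well, 1536-well, plated on prespotted compound at 10 μM final, parasite-free screening media added to match infected plates; puromycin 10 μM positive, DMSO 0.5% negative; run in parallel with 48 h PbLuc assay at 37 °C, 5% CO2; viability by CellTiter-Glo luminescence, normalized to controls.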

Structure (SMILES) | cytotoxicity at 10 µM
Cc1cc2c(N)nc(=O)n(CC(=O)Nc3cccc(Cl)c3)c2s1 | -3.14%
O=C(Nc1nccs1)c1csc(NC2CCCC2)n1 | 42%
CC1=Nc2c(c(=O)[nH]n2C(C)C)C(c2ccc3ncccc3c2)S1 (stereo unspecified) | 4.66%
CNC(=O)CS(=O)(=O)C1CCN(S(=O)(=O)c2cccc(Cl)c2C)CC1 | 4.73%
CN(C)C(=O)N1CCN(C(=O)c2cccc(Cl)c2)CC2(CNC(=O)C2)C1 (stereo unspecified) | 7.61%
O=C1NC(c2ccccc2)=N[C@@]12CC[C@@H]1CN(S(=O)(=O)C3CC3)C[C@@H]12 | 9.91%
O=C(Nc1cccc(Cl)c1)c1nn(C2CCS(=O)(=O)C2)c2c1CCCC2 (stereo unspecified) | -12.9%
CN(C)c1nc2n(c(=O)n1)CCN2C(=O)Nc1cccc(Cl)c1 | 8.19%
Cc1cccc(NC(C)C(=O)Nc2nccs2)c1 (stereo unspecified) | -0.524%
CCn1nc(C)c(C(=O)NCc2csc(C3CC3)n2)c1C | 20.5%
Cn1nccc1CN1CCOC(c2cccc(Nc3ccccn3)n2)C1 (stereo unspecified) | 23.9%
Cc1cc(-c2cnc(N3CCC(C(N)=O)CC3)nc2C(C)C)on1 | 72.2%
Nc1nccnc1CC1CCCN(Cc2ccnc3ccccc23)C1 (stereo unspecified) | 24.7%
Cc1csc(C(=O)N2CCC(O)(CN3CCc4ccccc4C3)C2)c1 (stereo unspecified) | -1.22%
COc1cccc(-c2noc(C3CCN(Cc4ccncc4)C3)n2)c1 (stereo unspecified) | 25.9%
CN1CCCC1c1cccc(Cc2ccccc2F)n1 (stereo unspecified) | 7.31%
O=C(CCC1CCCC1)NCc1nnc2ccccn12 | 2.52%
FC(F)Oc1ccc(CNCc2cc(Br)c3c(c2)OCO3)cc1 | 35.1%
CN1CCCN(c2ccc(F)cc2CNC(=O)c2ccsc2)CC1 | -12.3%
Cc1ncc(CN2CCC(c3ccnn3C)CC2)n1-c1ccccc1 | 19.1%
CC(C)(C)CC1CCCN1Cc1nc(-c2ccco2)no1 (stereo unspecified) | 4.11%
COC(=O)C(CNC(=O)Nc1nncs1)Cc1cccc(C)c1 (stereo unspecified) | 6.53%
CCCOc1ccccc1C(N)CC(C)C (stereo unspecified) | -0.595%

Structure (SMILES) | cytotoxicity at 10 µM
NC(=O)CCC1CCCN(c2ccnc3cc(F)ccc23)C1 (stereo unspecified) | 14.6%
Cc1cc(C2CCCN(Cc3nc(Cc4ccccc4)no3)C2)n[nH]1 (stereo unspecified) | 3.82%
COc1cccc(NC(=O)N2CCC(O)(C(F)(F)F)C2)c1 (stereo unspecified) | 3.2%
CC(CCc1ccccc1F)C(=O)NS(=O)(=O)N(C)C(C)C (stereo unspecified) | 10.6%
COCCCC(=O)Nc1cc(Cl)c(Cl)cn1 | 87%
CCc1nsc(N2CCN(CC(=O)NCc3cccnc3)CC2)n1 | -4.52%
COc1cccc(C(=O)NCc2ccccc2S(=O)(=O)N(C)CCO)c1 | -4.73%
CCc1ccc(C2COCCN2C(=O)Nc2ccc(C(N)=O)c(Cl)c2)o1 (stereo unspecified) | 2.42%
COc1ccc(CNC(=O)C2=NN(c3ccc(C)cc3)C(=O)CN2)cc1 | 17.5%
Cc1cc(C)n(CC2CCCCN2CC(=O)Nc2nccs2)n1 (stereo unspecified) | 10.1%
CCn1ccnc1CN1CCN(c2nc(C)cc(OC)n2)CC1 | -5.48%
Cc1nc(C(C)(C)NC(=O)Nc2ccc(C#N)cc2)no1 | 13%
COCCN(Cc1ccc(F)cc1Cl)C(=O)c1cnn(C)c1C | 12.8%
Cc1cnn(CC2CCCN2Cc2coc(-c3cccc(F)c3)n2)c1 (stereo unspecified) | 1.2%
CC(C)c1nc(CNC2CCCN(c3cccnn3)C2)no1 (stereo unspecified) | 7.68%
CC(=O)Nc1cccc(OCCNC(=O)N(C)Cc2ccccc2)c1 | -13.2%
O=C(CN1CCCC1Cn1cncn1)Nc1ccc(Cl)cn1 (stereo unspecified) | -5.89%
COc1ccccc1NC(=O)N(CCO)Cc1ccsc1 | -1.05%
CN(Cc1ccc(N(C)C)cc1)C(=O)CSc1ccc(Br)cc1 | 45.6%
NC(CC1CCCC1)c1ccc(Oc2ccccc2)cc1 (stereo unspecified) | 3.72%
Cc1nn(CCC#N)c(C)c1CCC(=O)N(C)Cc1ccc(F)cc1F | -1.31%
Cc1n[nH]cc1CNC1CCN(c2cccc(C(F)(F)F)c2)CC1 | -64.8%
Cc1cnn(CC(=O)NCC2(O)CCCc3ccccc32)c1 (stereo unspecified) | -38%

Structure (SMILES) | cytotoxicity at 10 µM
CC(c1ccccc1)N(C)C(=O)CN1CCCc2cc(F)cc(F)c21 (stereo unspecified) | 27.3%
Clc1cnccc1NCc1cccc(COC2CCOCC2)c1 | 53.9%
CC(C)n1cnnc1C1CCCN(S(=O)(=O)CC2CCCC2)C1 (stereo unspecified) | -11.7%
CCCC(=O)N1CCCN(C(=O)c2oc(C)nc2C)CC1 | -3.92%
CC(C)c1nc(COc2cccc3c2NC(=O)CO3)cs1 | 35.8%
CNC(=O)c1[nH]nc2ccc(I)cc12 | -61.9%
CCc1nnsc1C(=O)NC1CCN(CCOc2ccc(Br)cc2)CC1 | -9.56%
CN(C)c1ncc(CNC(=O)Nc2ccc(C(F)(F)F)cc2)n1C | -49.9%
COc1ccc(NC(C)=O)c(N2CCN(C(C)=O)CC2)n1 | -8.83%
Cc1ncnc2c1CCN(C(=O)N(C)C)CC2 | -79.1%
Cc1cccc(CN2CCC3(CC(C(=O)NCC(C)C)=NO3)C2)c1 (stereo unspecified) | 4.66%
c1ccc(CCN2C[C@@H]3OCCN(c4ncccn4)[C@@H]3C2)cc1 | -74.1%
O=C(CCO)N1CC[C@@H]2CN(C(=O)c3ccco3)CCO[C@@H]2C1 | -72.6%
COCCC(=O)N1CCc2nc(N3CCOCC3)nc(NC(C)C)c2C1 | -108%
COc1cc(N2C[C@H]3CCC[C@@H](CN4CCCC4)[C@H]3C2)ncn1 | -79%
Cn1cc(CNCC2(N3CCCCC3)Cc3ccccc3C2)cn1 | -3.07%
CCC(CO)N(Cc1ccccn1)Cc1c[nH]nc1-c1ccc(F)cc1 (stereo unspecified) | -1.83%
CCCn1ncc(-c2ccnc(NC3CCCc4ccccc43)n2)c1C (stereo unspecified) | 20.6%
COc1cccc(OC2CN(C(=O)c3cc(CC(C)C)nn3C)C2)c1 | 53.2%
Cc1nc[nH]c1CN1CCCC12CCN(c1nc3ccccc3s1)CC2 | -0.369%
CCCNCc1ccc(-c2ccnc3[nH]ccc23)cc1 | 66%
COc1ccc(C(=O)NC2CC2)c(OC2CCN(C(C)CO)CC2)c1 (stereo unspecified) | -7.71%
CCn1cc(-c2cc(-c3cc(CN(C)C)cs3)nc(N)c2C#N)c(C)n1 | 0.184%

Structure (SMILES) | cytotoxicity at 10 µM
CCC(C)CN1CCC(n2cc(C3CCCCC3)nn2)CC1 (stereo unspecified) | -2.9%
Cc1nc(CCN)cc(N2CCC(O)(c3ccc(Cl)cc3)CC2)n1 | -2.24%
CCCN1CCC(Nc2cc(-c3ccccc3)ccc2OC)CC1 | 0.906%
c1ccc2sc(N3CCN(c4ncnc5c4CCC5)CC3)nc2c1 | 56.7%
CNC(=O)CCC(=O)N1CCOC(c2ccc3cc(OC)ccc3c2)C1 (stereo unspecified) | 3.85%
Cc1ccccc1CN(Cc1ccc(S(C)(=O)=O)cc1)CC(C)C | 16.6%
FC(F)(F)c1cccc(OC2CCN(Cc3ncc[nH]3)CC2)c1 | -2.45%
Cc1csc2c(N3CCC(Cn4cc(C(C)(C)O)nn4)CC3)ncnc12 | 29.9%
Nc1nc2c(c(NCc3nccs3)n1)CCN(CC1CCCC1)CC2 | 4.36%
Nc1cc(N2CCCC(COc3ccc(F)cc3)C2)nc(N)n1 (stereo unspecified) | -7.58%
COc1ccc(F)c(CN2CCCC3(CCN(C4CCOCC4)C3)C2)c1 (stereo unspecified) | -1.48%
Cc1nc(N(C)C2CCCCC2)ncc1C(C)NC(=O)c1cccnc1 (stereo unspecified) | -105%
Cn1cnnc1CN1CCC2(CCC(=O)N(Cc3ccccc3)C2)CC1 | 7.8%
CC(=O)N1CCc2nc(N(C)C)nc(NCCc3ccccc3)c2CC1 | -2.38%
O=C1NCCCC12CCN(c1nc3c(c(C(F)(F)F)n1)CCCC3)C2 (stereo unspecified) | -7.11%
CCC(C)N(Cc1cc(C)n[nH]1)Cc1ccccc1Cl (stereo unspecified) | 6.65%
O=C1N(Cc2ccc(F)c(F)c2)CCCC12CCN(C1CCSCC1)C2 (stereo unspecified) | -19.1%
CC(C)c1cc(CN2CCC(N)CC2)no1 | -8.24%
CCc1nc(C)cn1C(=O)Nc1ccc(F)cc1 | 11.1%
CCOCc1ccc(CNc2cncc(-n3cccn3)n2)cc1 | 20.8%
c1cnc(-c2nc(CN3CCN(CC4CC4)CC3)cs2)nc1 | -10.1%
COc1cc(CNCc2c(C)nn(CC(C)C)c2N(C)C)ccn1 | -9.3%
Cc1ccc(S(=O)(=O)Nc2ccc(=O)n(C)c2)c(Br)c1 | 0.802%

Structure (SMILES) | cytotoxicity at 10 µM
COc1cc(C(=O)Nc2nc(C)no2)ccc1OC(F)F | -4.29%
COc1ccc(C)cc1CN1CCCC1c1noc(C2CC2)n1 (stereo unspecified) | 16.3%
c1ccc2sc(CN3CCCC3c3noc(C4CC4)n3)nc2c1 (stereo unspecified) | -9.88%
c1ccc2c(N3CCCC3Cn3cccn3)ncnc2c1 (stereo unspecified) | 7.94%
c1cnn(CC2CCCN2c2ncnc3sccc23)c1 (stereo unspecified) | 38.1%
N#Cc1ccc(NCCNc2ccc(C(F)(F)F)cn2)nc1 | 73%
Cn1ncc(NCc2cccc(COC(C)(C)C)c2)c(Cl)c1=O | 42.2%
Cc1nc(C)n(CC2CCCN(c3ncnc4c3CCC4)C2)n1 (stereo unspecified) | 30.5%
Cn1ccnc1CN(Cc1ccccn1)Cc1ccccc1Cl | 11.5%
O=C([C@H]1C[C@H]2OCC[C@H]2N(CC2CCOCC2)C1)N1CCCC1 | -0.972%
COc1c(CNC2CCOc3c(Cl)cccc32)c(C)nn1C (stereo unspecified) | 28.9%
Fc1cccc(N2CCCC3(C2)CN(c2ncccn2)CCO3)c1 (stereo unspecified) | 17.4%
CS(=O)(=O)N1Cc2ccnn2CC(C(=O)NCc2cccnc2)C1 (stereo unspecified) | -88.9%
CCc1cnc(N2CCc3cc(C(=O)NC)c(N(C)C)nc3CC2)nc1 | -125%
CN(C)c1nccc(N2CCO[C@H]3CN(Cc4nccn4C)C[C@H]32)n1 | -123%
Cc1ccc(C(=O)N2CC[C@@H]3[C@H]2CCC(=O)N3CCN(C)C)cn1 | -0.726%
Cc1ccc(C(=O)N2CCC3(CCN3c3ncccn3)C2)cn1 (stereo unspecified) | -135%
CC(=O)c1cc(CN2C[C@@H]3CC[C@H]2CN(S(=O)(=O)N(C)C)C3)cs1 | -8.19%
CCC1=NN2C(=N)C(=Cc3cccn3-c3ccc(Cl)cc3)C(=O)N=C2S1 | 7.92%
